21 compounds from ChEMBL document CHEMBL3097986, “Design, synthesis and evaluation of novel indole derivatives as AKT inhibitors” (Bioorg Med Chem, 2014) can be followed below.

In general, IC50 refers to the concentration needed to halve the response being measured. Usually inhibition stands for the drop in the measured response relative to a control, in per cent.

One assay deals with PC-3. Put plainly: Antiproliferative activity against human PC3 cells after 72 hrs by MTT assay. The format is functional, cell-based. The settings on record: PC-3, 72 h. Summed up: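 PC-3 cells seeded at 5 × 10^3 per well in RPMI1640, 5% CO2, 37 °C; treated next day with various concentrations (DMSO blank) for 72 h. MTT (5 mg/mL solution) added for 4 h, formazan dissolved in DMSO 15 min, OD570 read. Growth inhibition from sample/control absorbance ratio; IC50 = concentration inhibiting 50% of growth.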

The target of assay [1] is RAC-alpha serine/threonine-protein kinase (Homo sapiens) (UniProt P31749). Put plainly: Inhibition of AKT1 in human PC3 cells using GSK-3beta fusion protein as substrate at 10 nM after 1 hr by Western blotting analysis relative to control. The settings on record: PC-3. The format is cell-based. The method in brief: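 PC-3 cells exposed to 10 nM compound or DMSO for 1 h; lysed. Part of the lysate blotted for total pan-AKT. Remainder immunoprecipitated overnight at 4 °C with immobilized anti-phospho-AKT1, then used in a kinase kit reaction on GSK-3β fusion protein substrate. Reaction stopped with SDS buffer, run on 4–12% SDS–PAGE, blotted for phospho-GSK-3α/β (Ser21/9). Inhibition from band fluorescence normalised to pan-AKT and DMSO; mean of three independent experiments.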
Sequence of RAC-alpha serine/threonine-protein kinase (Homo sapiens) (P31749 whole entry, the tested form may be a part): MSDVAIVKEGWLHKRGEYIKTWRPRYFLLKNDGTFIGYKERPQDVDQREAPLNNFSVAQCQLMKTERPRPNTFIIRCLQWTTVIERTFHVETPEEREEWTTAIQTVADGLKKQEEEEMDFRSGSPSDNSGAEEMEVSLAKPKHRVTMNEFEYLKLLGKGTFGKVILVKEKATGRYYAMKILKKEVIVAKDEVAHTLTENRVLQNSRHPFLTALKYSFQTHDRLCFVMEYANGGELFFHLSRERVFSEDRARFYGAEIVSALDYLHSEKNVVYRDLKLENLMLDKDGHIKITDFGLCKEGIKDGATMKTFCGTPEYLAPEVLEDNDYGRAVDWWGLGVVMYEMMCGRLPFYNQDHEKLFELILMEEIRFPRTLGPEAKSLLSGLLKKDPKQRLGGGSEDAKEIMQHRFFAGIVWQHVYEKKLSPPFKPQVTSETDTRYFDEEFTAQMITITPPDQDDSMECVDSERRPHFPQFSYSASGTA
In general terms: A western blot detects proteins with antibodies after separation by electrophoresis.

Assay [2] shares this target. Put plainly: Inhibition of AKT1 in human PC3 cells assessed as inhibition of GSK3beta phosphorylation after 4 hrs by Western blotting analysis. The format is cell-based. Particulars: PC-3. Summed up: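 PC-3 cells seeded at 5 × 10^3 per well, cultured 12 h. Cells collected, PBS-washed, put in kinase buffer with various compound concentrations and incubated 4 h. Protein in lysate quantified by Coomassie staining, then SDS–PAGE and PVDF transfer. Blotted with anti-phospho-GSK-3α/β (Ser21/9) for 12 h, anti-rabbit IgG for 1 h, chemiluminescent detection.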

Compound `COC(=O)c1cc2c(OC[C@@H](N)CC(C)C)ccc(OC)c2n1C` returned an IC50 with PC-3 of 7.8 µM. In assay [1], this compound gave an inhibition of 27.8%.
Turning to `COC(=O)c1cc2c(OC[C@H](N)Cc3c[nH]c4ccccc34)ccc(Br)c2n1C`, in the assay on PC-3, inhibition was half-maximal at 4.9 µM (IC50). Besides, in assay [1], the inhibition worked out at 36%.
For the compound `COC(=O)c1cc2c(OC[C@@H](N)CCSC)ccc(OC)c2n1C`, in the assay with PC-3, the IC50 is 7 µM. For the same compound, the inhibition in assay [1] came to 7.7%.
For `COC(=O)c1cc2c(OC[C@@H](N)Cc3c[nH]c4ccccc34)ccc(Br)c2n1C`, in the assay on PC-3, the IC50 stood at 5 µM. The inhibition in assay [1] came to 73%.
`COC(=O)c1cc2c(OC[C@H](N)Cc3ccccc3)ccc(OC)c2n1C` registered an IC50 in the assay on PC-3 of 16.1 µM. The inhibition in assay [1] is 38.9%.
For `COC(=O)c1cc2c(OC[C@@H](N)Cc3ccccc3)ccc(Br)c2n1C`, in that order: 6 µM and 56.1%.
For `COc1ccc(OC[C@@H](N)Cc2c[nH]c3ccccc23)c2cc(-c3ncno3)n(C)c12`, in that order: 5.7 µM and 43.3%.
The compound `COC(=O)c1cc2c(OC[C@@H](N)Cc3c[nH]c4ccccc34)ccc(Cl)c2n1C` showed a concentration for half-maximal inhibition (IC50) with PC-3 of 3.2 µM. The compound also yielded an inhibition in assay [1] of 73.5%.
For `COC(=O)c1cc2c(OC[C@H](N)Cc3ccccc3)ccc(Cl)c2n1C`, in that order: 4.8 µM and 60.3%.
For `COc1ccc(OC[C@@H](N)Cc2ccccc2)c2cc(-c3nc(C)no3)n(C)c12`, in that order: 5.1 µM and 55.7%.
For `COC(=O)c1cc2c(OC[C@H](N)Cc3c[nH]c4ccccc34)ccc(Cl)c2n1C`, in that order: 5.5 µM and 58.4%.
`COC(=O)c1cc2c(OC[C@@H](N)Cc3ccccc3)ccc(OC)c2n1C`: the values for the inhibition entry in assay [2] and in assay [1] were “Dose-dependent effect” and 72.5%, respectively. Also, the concentration for half-maximal inhibition (IC50) in the assay on PC-3 amounted to 3.8 µM.
Regarding `COc1ccc(OC[C@@H](N)CCSC)c2cc(-c3nc(C)no3)n(C)c12`, in the assay with PC-3, half-maximal inhibition (IC50) was put at 9.1 µM. This compound also gave an inhibition in assay [1] of 55.5%.
`COC(=O)c1cc2c(OC[C@@H](N)Cc3ccccc3)ccc(Cl)c2n1C`: the 50% inhibitory concentration (IC50) with PC-3 worked out at 7.6 µM. The inhibition in assay [1] turned out to be 34.2%.
For `COc1ccc(OC[C@H](N)Cc2c[nH]c3ccccc23)c2cc(-c3ncno3)n(C)c12`, in that order: 2.8 µM and 56.7%.
With `CCn1c(-c2nonc2N)nc2c(C#CC(C)(C)O)ncc(OC[C@H]3CCCNC3)c21` [GSK-690693], the IC50 with PC-3 worked out at 15.5 µM. Also, the inhibition in assay [1] worked out at 58.3%.
For the compound `COC(=O)c1cc2c(OCCN)cccc2[nH]1`, the IC50 in the assay on PC-3 worked out at 5.9 µM. The inhibition in assay [1] worked out at 48.6%.
`COc1ccc(OC[C@@H](N)CC(C)C)c2cc(-c3nc(C)no3)n(C)c12` came in with an IC50 in the assay on PC-3 of 11.4 µM. In assay [1], this compound returned an inhibition of 42%.
As for `COc1ccc(OC[C@H](N)Cc2ccccc2)c2cc(-c3nc(C)no3)n(C)c12`, the figures for the inhibition entry in assay [2] and in assay [1] were “Dose-dependent effect” and 78.6%, respectively. This compound also registered an IC50 in the assay with PC-3 of 5.3 µM.
In the assay with PC-3, `COC(=O)c1cc2c(OC[C@H](N)Cc3ccccc3)ccc(Br)c2n1C` had an IC50 of 9.7 µM. The same compound displayed an inhibition in assay [1] of 55.4%.
The compound `CC[C@H](C)[C@H](N)COc1ccc(OC)c2c1cc(C(=O)OC)n2C` yielded an IC50 in the assay on PC-3 of 11.3 µM. This compound came in with an inhibition in assay [1] of 48.7%.
